Assay outcomes from PubChem BioAssay.
Sampled rows, rich in hits. Any-hit rate of the full collection: about 3%.
Myeloid diff 2: compounds promoting myeloid differentiation. ER-HoxA9 myeloid progenitors, lysozyme-GFP differentiation, flow cytometry. calls only at 10 µM. hit rate 1% among 360,000. AID 624256;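 active = normalized GFP-positive differentiation at or above the plate's own cutoff, the solvent-only control mean plus 3 SD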;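 note: cells exposed to compound for four days before flow analysis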
DSG3 Ab inh: inhibitors of pemphigus antibody binding to human desmoglein-3; P32926; DSG3-coupled beads, scFv-anti-DSG3-GFP binding, flow cytometry; stronger effect = lower value; binding (percent of control), % at 10 µM; hit rate 0.48% among 310,000; AID 588358;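 active = binding more than 3 SD below its plate's average and above zero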
Target sequence (P32926 whole entry, looked up): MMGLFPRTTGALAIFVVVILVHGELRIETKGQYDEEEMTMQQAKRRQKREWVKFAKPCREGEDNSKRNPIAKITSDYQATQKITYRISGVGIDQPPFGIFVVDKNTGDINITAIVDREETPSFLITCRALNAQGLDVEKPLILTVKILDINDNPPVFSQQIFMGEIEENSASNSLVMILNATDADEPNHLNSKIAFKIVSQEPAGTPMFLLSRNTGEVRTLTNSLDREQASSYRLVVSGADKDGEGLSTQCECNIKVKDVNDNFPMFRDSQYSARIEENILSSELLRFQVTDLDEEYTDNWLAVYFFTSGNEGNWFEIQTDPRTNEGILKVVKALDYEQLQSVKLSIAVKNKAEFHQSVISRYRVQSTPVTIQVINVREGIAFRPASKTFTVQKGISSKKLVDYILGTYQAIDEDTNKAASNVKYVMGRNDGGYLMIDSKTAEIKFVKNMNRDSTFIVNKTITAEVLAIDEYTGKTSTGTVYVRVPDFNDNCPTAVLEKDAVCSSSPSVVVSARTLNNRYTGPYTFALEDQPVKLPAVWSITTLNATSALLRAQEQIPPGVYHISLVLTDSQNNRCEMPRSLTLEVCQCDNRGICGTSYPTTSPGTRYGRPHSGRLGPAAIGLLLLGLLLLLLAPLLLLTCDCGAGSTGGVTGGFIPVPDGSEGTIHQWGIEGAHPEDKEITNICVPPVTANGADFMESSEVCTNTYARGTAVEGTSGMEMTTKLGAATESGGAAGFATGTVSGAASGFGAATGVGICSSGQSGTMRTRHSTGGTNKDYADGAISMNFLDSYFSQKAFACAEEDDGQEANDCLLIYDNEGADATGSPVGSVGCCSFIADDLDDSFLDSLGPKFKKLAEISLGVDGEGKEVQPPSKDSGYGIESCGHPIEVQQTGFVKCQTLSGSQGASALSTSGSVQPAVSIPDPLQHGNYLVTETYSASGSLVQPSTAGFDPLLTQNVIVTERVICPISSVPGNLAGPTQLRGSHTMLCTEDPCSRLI
HNF4A DNA FP: change in binding of human HNF4 alpha to DNA. AID 1224865. hit rate 0.3% among 360,000. HNF4a-FITC DNA binding, fluorescence polarization, 1 h. P41235. activity change, % at 10 µM; in the data active = activity change above about 30%, passing the limit was not always enough
Granule exo inh: lytic granule exocytosis inhibition; TALL-104 LAMP-1 surface exposure, flow cytometry; cells stimulated with thapsigargin and PMA; inhibition, % at 10 µM; hit rate 0.66% among 360,000;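 active = inhibition above about 55%, limit read from the data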
SENP1 FRET inh: blocks the human SENP1 SUMO protease catalytic domain; Q9P0U3; recombinant SENP1 catalytic domain, CyPet-SUMO1-YPet FRET cleavage; inhibition, % at 10 µM; hit rate 0.21% among 360,000; AID 624204;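 active = inhibition at least 30% at 10 µM, raw YFP signal under a set limit, fluorescence ratio 0.5 to 1.5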
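System: Recombinant human SENP1 catalytic domain, His6-tagged | Incubation: Enzyme reaction for 50 min at room temperature, dark | Medium: Tris pH 8 with BME, BSA, NP40 and catalase | Also added: 25 nM SUMO1 FRET substrate | Compound: 10 µM single point, 0.5% DMSO | Measured by: FRET fluorescence in CFP and YFP emission channels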
Cardio protect: protects H9c2 cardiomyocytes from peroxide injury; protection from H2O2 cell death, % at 20 µM; AID 588492; H2O2 injury protection, ATPLite, 2 h; hit rate 0.63% among 360,000;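 active = compounds giving at least 50% protection of heart cells from peroxide-induced death in the single-dose screen, raw or plate-pattern-corrected value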
Myeloid diff: myeloid differentiation induction. shares compounds with Myeloid diff 2. ER-HoxA9 myeloid progenitors, GFP/Mac1 double-positive flow. calls only. hit rate 2% among 2,300. AID 651706;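 active = share of green or green-and-red cells above 9 and 9% in run 1 or 4 and 3% in run 2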
GFP autofluor: counter-screen for myeloid differentiation promoters: compound fluorescence | ER-HoxA9 myeloid progenitors, no estrogen, GFP autofluorescence flow cytometry; vehicle wells 0%, positive control 100% | fluorescence response, % (test concentration not listed) | hit rate 7.4% among 2,300 | shares compounds with Myeloid diff 2;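 active = over 5% cells positive for green fluorescent reporter, or over 2% positive for both it and APC stain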
Each line names hits and unclear results; the compound was inactive in the other large screens (follow-up assays come after a bar, where shown).

CCN(CC(=O)Nc1ccc(C(=O)OC)cc1)C1CCCCC1	none (no result: Myeloid diff 2, DSG3 Ab inh)
O=C(NCC1CCCO1)c1cc(S(=O)(=O)N2CCOCC2)ccc1Cl (centres undefined)	none
N#C/C(=C\c1ccc(O)c(O)c1)C(=O)N1CCCC1	none
Cc1ccc(CNC(=O)COC(=O)c2nc(-c3ccccc3)oc2C)cc1	none (no result: DSG3 Ab inh) | Myeloid diff inactive | GFP autofluor inactive
CN(C)c1cccc(Nc2ccc(-c3ccc(OC(F)(F)F)cc3)cn2)c1	Myeloid diff 2 active (no result: DSG3 Ab inh) | Myeloid diff inactive | GFP autofluor inactive
COc1cccc(NCc2cc3c(C(C)(C)C)nn(-c4ccccc4)c3[nH]c2=O)c1	Myeloid diff 2 active | Myeloid diff inactive | GFP autofluor inactive
Cc1cc(=O)oc2cc(OCc3ccc(S(=O)(=O)N4CCOCC4)cc3)ccc12	Myeloid diff 2 active | Myeloid diff inactive | GFP autofluor inactive
O=C(Cn1cccc1C(=O)c1ccccc1)NCc1cccs1	none | Myeloid diff inactive | GFP autofluor inactive
COc1ccc(OC)c(NC(=O)Nc2ccc3[nH]ccc3c2)c1	none
CCOC(=O)C1(C)CCN1C(=O)c1cccc(C#N)c1 (centres undefined)	none (no result: DSG3 Ab inh)
O=C1/C(=C/c2ccccc2)Oc2cc(OC(=O)N3CCOCC3)ccc21	none
OC(c1ccccn1)(c1ccccn1)c1ccccn1	none
Cc1ccc(C(=O)CCC(=O)OCC(=O)N(C)c2c(N)n(Cc3ccccc3)c(=O)[nH]c2=O)cc1	none
Cc1ccn(CC(=O)N2CCCC(N3CCN(c4ccc(F)cc4)CC3)C2)n1 (centres undefined)	none
CC(C)=CCC[C@H](C)C[C@@H]1Cc2[nH][nH]c(=O)c2[C@H](c2ccc(F)cc2)O1	none (no result: DSG3 Ab inh, Cardio protect)
O=C(Nc1cccc2ncccc12)c1ccc([N+](=O)[O-])o1	Myeloid diff 2 active | Myeloid diff inactive | GFP autofluor inactive
COc1ccccc1C1N(c2ccc(Cl)cc2)C(=O)C2CCCN21 (centres undefined)	Myeloid diff 2 active | Myeloid diff active | GFP autofluor inactive
CCN1CCN(Cc2cccc(Oc3ccc(Cl)cc3)c2)CC1	Myeloid diff 2 active | Myeloid diff inactive | GFP autofluor inactive
COc1cc2c(cc1OC)CN(Cc1ccccc1)CC2	none
COC(=O)COc1ccc(S(=O)(=O)Nc2ccc3c(c2)OCO3)cc1Cl	Myeloid diff 2 active | Myeloid diff inactive | GFP autofluor inactive
O=C1C(Cl)=C(N2CCC(C(=O)O)CC2)C(=O)c2ccccc21	none
CC(=O)Nc1nn(C)c2nc3cc(C)ccc3cc12	none
O=Cc1cc(N=Nc2cccc(C(=O)O)c2)ccc1O	none
Cc1ccc(S(=O)(=O)NCCC(=O)Nc2ccc3c(c2)OCO3)cc1	none (no result: DSG3 Ab inh) | Myeloid diff inactive | GFP autofluor inactive
Cc1ccc(/C=C2\C(=O)ON=C2c2ccccc2)o1	none
COc1ccccc1NS(=O)(=O)c1cc([N+](=O)[O-])ccc1N/N=C/c1c[nH]c2ccccc12	Myeloid diff 2 active, HNF4A DNA FP 72 | Myeloid diff inactive | GFP autofluor 46
COc1ccc(C2C(=O)N(C3CCCCC3)CC(=O)N2Cc2ccc3c(c2)OCO3)cc1 (centres undefined)	none | Myeloid diff inactive | GFP autofluor inactive
CC(=O)c1cccc(NC(=O)C(C)OC(=O)c2ccc(Br)o2)c1 (centres undefined)	none
NS(=O)(=O)c1ccc(CCNc2ncnc3sccc23)cc1	none
COc1ccc2c(c1OC)C(=O)N(c1ccc3c(c1)CCC3)C2=O	none | Myeloid diff inactive | GFP autofluor inactive
COc1ccc(CNC(=O)CN(Cc2ccc(OC)cc2)C(=O)CCC(=O)Nc2ccccn2)cc1	none
CN(C)c1ccc(N=Nc2nc3ccccc3n2C)cc1	none
CC(C)(C)c1ccc(C(=O)N2CCN(CCNC(=O)C(=O)NCc3ccccc3)CC2)cc1	none
O=C(NCCO)c1cccc(S(=O)(=O)N2CCCCC2)c1	none | Myeloid diff inactive | GFP autofluor inactive
Fc1ccc(C2Nc3cccc4cccc(c34)N2)cc1	none
CCc1ccc(C(=O)NNC(=S)Nc2ccc(S(N)(=O)=O)cc2)s1	none
CCCOc1ccc(C2=NNC(=O)CC2)cc1	none
COc1cc(CNc2ccc3[nH]c(=O)[nH]c3c2)ccc1OCc1ccc(C)cc1	none
N#C/C(=C\c1cccnc1)C(=O)NC1CCCCC1	Myeloid diff 2 active | Myeloid diff inactive | GFP autofluor inactive
Cc1ccc(N(C(=O)Cn2nnc(-c3cccs3)n2)C(C(=O)NC2CCCC2)c2ccncc2)cc1 (centres undefined)	none | Myeloid diff inactive | GFP autofluor inactive
NS(=O)(=O)c1ccc(NC(=O)COc2cccc3ccccc23)cc1	none
Cc1cc(C)n2nc(SCCOc3ccccc3F)nc2n1	none
O=C(NC1CCCCC1)C(Cc1ccccc1)NS(=O)(=O)c1cccs1 (centres undefined)	none | Myeloid diff inactive | GFP autofluor inactive
NNC(=S)Nc1ccc(S(=O)(=O)N2CCOCC2)cc1	none
Cc1ccc(O)c(C(=O)CC(=O)c2ccccc2Cl)c1	none
CN(C)S(=O)(=O)c1cccc(NC(=O)c2cccc(S(=O)(=O)N3CCCCCC3)c2)c1	Myeloid diff 2 active | Myeloid diff inactive | GFP autofluor inactive
Cc1c(C(N)=O)sc2ncn(CC(=O)NCCc3ccccc3)c(=O)c12	none
CC(=O)Oc1c(-c2ccc(Br)o2)oc2ccccc2c1=O	Cardio protect 58.2 | Myeloid diff inactive | GFP autofluor inactive
O=C(NCC(=O)N(Cc1cccs1)C(C(=O)NC1CCCC1)c1ccncc1)c1ccco1 (centres undefined)	none
COC(=O)C[C@@H]1C=C[C@@H](NC(=O)c2ccccc2F)[C@@H](CO)O1	none (no result: DSG3 Ab inh, Cardio protect) | Myeloid diff inactive | GFP autofluor inactive
COc1ccc2nc3cc(Cl)ccc3c(C#N)c2c1	none
Cc1[nH]nc2c1C1(C(=O)N(Cc3ccc(Cl)cc3)c3ccccc31)C(C#N)=C(N)O2 (centres undefined)	none | Myeloid diff inactive | GFP autofluor inactive
